According to ChEMBL document CHEMBL4706580, “4-Amino-1,2,4-triazole-3-thione-derived Schiff bases as metallo-β-lactamase inhibitors” (Eur J Med Chem, 2020):
Calls of active or inactive are those of the source. No cut-off for these calls is given here.

Key:
[1] = Inhibition of beta-lactamase NDM1 (unknown origin) expressed in Escherichia coli BL21(DE3) using cefotaxime/nitrocefin as substrate by measuring substrate hydrolysis at 200 uM by spectrophotometric analysis
[2] = Inhibition of beta-lactamase NDM1 (unknown origin) expressed in Escherichia coli BL21(DE3) using cefotaxime/nitrocefin as substrate by measuring substrate hydrolysis at 100 uM by spectrophotometric analysis
[3] = Inhibition of beta-lactamase IMP-1 (unknown origin) expressed in Escherichia coli BL21(DE3) using imipenem as substrate by measuring substrate hydrolysis by spectrophotometric analysis
How it was run: (§1)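 Purified enzyme (overproduced in E. coli BL21(DE3), pET-9a; ion-exchange and gel filtration), 1-70 nM final. Reporter substrate 150 μM imipenem, read at 300 nm, 30 °C, 50 mM HEPES pH 7.5. Single-point screen at 100 or 200 μM; Ki from v0/vi vs [I] (0.5–1,000 μM final) assuming competitive inhibition, or Dixon plot. Triplicate.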

[4] = Inhibition of beta-lactamase IMP-1 (unknown origin) expressed in Escherichia coli LZ2310 assessed as potentiation of ceftazidime antibacterial activity by measuring ceftazidime induced diameter of inhibition zone at 40 uM incubated for 18 hrs by disk diffusion method (reference value: 9 mm)
How it was run: (§2)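 Efflux-deficient E. coli LZ2310 (NorE, MdfA, AcrA knocked out) carrying pLB-II with the cloned MBL gene. Mueller-Hinton, CLSI disk diffusion; antibiotic disks (30 µg cefoxitin for VIM-2, 10 µg ampicillin for VIM-4, 30 µg ceftazidime for NDM-1/IMP-1) loaded with inhibitor in DMSO (≤15 µL). Zone diameter after 18 h, 35 ± 1 °C; DMSO and 220 µg EDTA controls. Triplicate.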

[5] = target: Hydroxyacylglutathione hydrolase (Homo sapiens); assay: Inhibition of human Glyoxalase II expressed in Escherichia coli BL21 (DE3)
[6] = Inhibition of beta-lactamase VIM4 (unknown origin) expressed in Escherichia coli BL21(DE3) using imipenem as substrate by measuring substrate hydrolysis by spectrophotometric analysis; how it was run: as §1
[7] = Inhibition of beta-lactamase VIM2 (unknown origin) expressed in Escherichia coli BL21(DE3) using imipenem as substrate by measuring substrate hydrolysis at 200 uM by spectrophotometric analysis; how it was run: as §1
[8] = Inhibition of beta-lactamase L1 (unknown origin) expressed in Escherichia coli BL21(DE3) using nitrocefin as substrate by measuring substrate hydrolysis preincubated for 30 mins by spectrophotometric analysis
How it was run: (§3)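 Enzyme 0.2–0.8 nM in 25 mM HEPES pH 7.5 with 50 μM ZnCl2 final, pre-incubated 30 min at 21 °C with inhibitor (100 μM screen). Nitrocefin 100 μM final, read at 482 nm, 30 °C. Residual activity vs three uninhibited samples; Ki (1–100 μM inhibitor) from Hanes linearization, competitive model. Triplicate.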

[9] = Inhibition of beta-lactamase VIM2 (unknown origin) expressed in Escherichia coli BL21(DE3) using imipenem as substrate by measuring substrate hydrolysis at 100 uM by spectrophotometric analysis; how it was run: as §1
[10] = Inhibition of beta-lactamase VIM-4 (unknown origin) expressed in Escherichia coli LZ2310 assessed as potentiation of ampicillin antibacterial activity by measuring ampicillin induced diameter of inhibition zone at 40 uM incubated for 18 hrs by disk diffusion method (reference value: 6 mm); how it was run: as §2
[11] = Inhibition of beta-lactamase CphA (unknown origin) expressed in Escherichia coli BL21(DE3) using imipenem as substrate by measuring substrate hydrolysis by spectrophotometric analysis
How it was run: (§4)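 Enzyme 0.2–0.8 nM in 15 mM cacodylate pH 6.5, no added zinc, pre-incubated 30 min at 21 °C with inhibitor (100 μM screen). Imipenem substrate added from 10 mM stock; hydrolysis at 300 nm, 30 °C. Residual activity vs three uninhibited samples; Ki (1–100 μM inhibitor) by Hanes linearization, competitive model. Triplicate.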

[12] = Inhibition of beta-lactamase IMP-1 (unknown origin) expressed in Escherichia coli BL21(DE3) using imipenem as substrate by measuring substrate hydrolysis at 100 uM by spectrophotometric analysis; how it was run: as §1
[13] = Inhibition of beta-lactamase VIM2 (unknown origin) expressed in Escherichia coli BL21(DE3) using imipenem as substrate by measuring substrate hydrolysis by spectrophotometric analysis; how it was run: as §1
[14] = Binding affinity to beta-lactamase VIM-2 expressed in Escherichia coli BL21(DE3) assessed as dissociation constant at 25 degC by isothermal titration calorimetry
How it was run: (§5)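 VIM-2 (19 μM) in 10 mM HEPES-NaOH, 0.15 M NaCl, 50 μM ZnSO4, pH 7.5, DMSO matched to ligand (1-2% final). One 0.5 μl then 19 × 2 μl injections of compound (200-400 μM), 150 s apart, 25 °C. Buffer dilution heats subtracted; nonlinear least-squares fit for n, Ka, ΔH; compound concentration adjusted in fitting so n ≈ 1.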

[15] = Binding affinity to beta-lactamase VIM-2 expressed in Escherichia coli BL21(DE3) assessed as Gibbs free energy at 25 degC by isothermal titration calorimetry; how it was run: as §5
[16] = Binding affinity to beta-lactamase VIM-2 expressed in Escherichia coli BL21(DE3) assessed as change in enthalpy at 25 degC by isothermal titration calorimetry; how it was run: as §5
[17] = Inhibition of beta-lactamase VIM-2 (unknown origin) expressed in Escherichia coli LZ2310 assessed as potentiation of cefoxitin antibacterial activity by measuring cefoxitin induced diameter of inhibition zone at 40 uM incubated for 18 hrs by disk diffusion method (reference value: 14 mm); how it was run: as §2
[18] = Binding affinity to beta-lactamase VIM-2 expressed in Escherichia coli BL21(DE3) assessed as association constant at 25 degC by isothermal titration calorimetry; how it was run: as §5
[19] = Inhibition of beta-lactamase CphA (unknown origin) expressed in Escherichia coli BL21(DE3) using imipenem as substrate by measuring substrate hydrolysis at 100 uM by spectrophotometric analysis; how it was run: as §4
[20] = Binding affinity to beta-lactamase VIM-2 expressed in Escherichia coli BL21(DE3) assessed as change in entropy at 25 degC by isothermal titration calorimetry; how it was run: as §5
[21] = Inhibition of beta-lactamase L1 (unknown origin) expressed in Escherichia coli BL21(DE3) using nitrocefin as substrate by measuring substrate hydrolysis at 100 uM preincubated for 30 mins by spectrophotometric analysis; how it was run: as §3
[22] = Inhibition of beta-lactamase IMP-1 (unknown origin) expressed in Escherichia coli BL21(DE3) using imipenem as substrate by measuring substrate hydrolysis at 200 uM by spectrophotometric analysis; how it was run: as §1
[23] = Inhibition of beta-lactamase NDM1 (unknown origin) expressed in Escherichia coli BL21(DE3) using cefotaxime/nitrocefin as substrate by measuring substrate hydrolysis by spectrophotometric analysis
How it was run: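 His-tagged enzyme from E. coli BL21(DE3) pET-15b, affinity-purified, 1-70 nM final. Reporter substrate 120 μM cefotaxime (260 nm) or 100 μM nitrocefin (482 nm), 30 °C, 50 mM HEPES pH 7.5. Inhibitor 0.5–1,000 μM final; competitive Ki from v0/vi vs [I] slope or Dixon plot. Triplicate.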

[24] = Inhibition of beta-lactamase L1 (unknown origin) expressed in Escherichia coli BL21(DE3) using nitrocefin as substrate by measuring substrate hydrolysis at 200 uM preincubated for 30 mins by spectrophotometric analysis
[25] = Inhibition of beta-lactamase NDM-1 (unknown origin) expressed in Escherichia coli LZ2310 assessed as potentiation of ceftazidime antibacterial activity by measuring ceftazidime induced diameter of inhibition zone at 40 uM incubated for 18 hrs by disk diffusion method (reference value: 15 mm); how it was run: as §2
[26] = Inhibition of beta-lactamase CphA (unknown origin) expressed in Escherichia coli BL21(DE3) using imipenem as substrate by measuring substrate hydrolysis at 200 uM by spectrophotometric analysis

SMILES | inhibition [1] | inhibition [2] | IC50 [5] [nM] | Ki [6] [nM] | Ki [8] [nM] | inhibition zone (IZ) [10] [mm] | Ki [11] [nM] | inhibition [12] | Ki [13] [nM] | Kd [14] [nM] | deltaG [15] [kcal/mol] | deltaH [16] [kcal/mol] | inhibition zone (IZ) [17] [mm] | Ka [18] | -TdeltaS [20] [kcal/mol] | inhibition [22] | Ki [23] [nM] | other results
Cc1ccccc1-c1n[nH]c(=S)n1/N=C/c1ccc(OCc2ccccc2)cc1 | inactive | inactive | 5900 | 2100 | 12000 | 6 | 22000 | – | – | – | – | – | – | – | – | – | – | Ki [3]: 300 nM; inhibition zone (IZ) [4]: 9 mm; inhibition [7]: inactive; inhibition [9]: inactive
Cc1ccccc1-c1n[nH]c(=S)n1/N=C/c1ccc(O)c(C(=O)O)c1 | – | – | – | 1400 | 13000 | 6 | – | 45% | 2000 | 1300 | -8 | -9.1 | 14 | 7.7 10^6/M | -1.1 | – | – | inhibition [19]: 39%
Oc1ccc(/C=N/n2c(-c3ccccc3O)n[nH]c2=S)c(O)c1 | inactive | inactive | – | 500 | – | 6 | 6000 | inactive | 2000 | 2980 | -7.5 | -9.6 | 14 | 3.4 10^6/M | -2.1 | inactive | – | inhibition [21]: 31%
Cc1ccccc1-c1n[nH]c(=S)n1/N=C/c1ccc(O)cc1O | inactive | inactive | 19000 | 400 | 31000 | 6 | 62000 | – | 7000 | – | – | – | 14 | – | – | – | – | –
O=C(O)c1ccccc1/C=N/n1c(-c2cc(Cl)cc(Cl)c2)n[nH]c1=S | – | – | – | 800 | 3000 | 6 | 4000 | 53% | 3000 | 863 | -8.2 | -3.1 | 14 | 1.2 10^6/M | 4.3 | – | 30000 | –
Oc1ccc(/C=N/n2c(-c3cccc(Br)c3)n[nH]c2=S)c(O)c1 | – | 45% | – | 13000 | – | – | – | inactive | 620 | 323 | -8.8 | -10.4 | – | 3.1 10^6/M | -1.6 | inactive | – | inhibition [21]: inactive; inhibition [24]: inactive
COc1ccc(O)c(-c2n[nH]c(=S)n2/N=C/c2ccccc2C(=O)O)c1 | – | – | – | 500 | 9000 | 6 | 13000 | inactive | 700 | 389 | -8.7 | -6.3 | 14 | 2.6 10^6/M | 2.4 | inactive | 27000 | –
O=C(O)c1ccccc1/C=N/n1c(-c2ccccc2)n[nH]c1=S | – | – | 25500 | 1400 | 5000 | – | 58000 | inactive | 2700 | 519 | -8.5 | -3.6 | 20 | 1.9 10^6/M | 4.9 | inactive | 38000 | –
O=C(O)c1ccccc1/C=N/n1c(-c2ccc3ccccc3c2)n[nH]c1=S | – | – | 13200 | 400 | 4620 | – | – | – | 700 | 713 | -8.4 | -3.3 | 15 | 1.4 10^6/M | 5.1 | – | 2300 | Ki [3]: 10600 nM; inhibition zone (IZ) [4]: 9 mm; inhibition zone (IZ) [25]: 15 mm; inhibition [19]: inactive; inhibition [26]: inactive
